These results are taken from ChEMBL document CHEMBL4513216, “Probing the Open Global Health Chemical Diversity Library for Multistage-Active Starting Points for Next-Generation Antimalarials” (ACS Infect Dis, 2020).

Molecules are shown by their SMILES.

This data set is described as follows: Toxicity liver stage against HepG2, at 10uM. Type of data set: cell-based. To be noted: human, HepG2-A16-CD81EGFP cells; read-out: INHIBITION
On the set-up: test concentration 10 uM, cell line HepG2-A16-CD81EGFP. The method, boiled down:
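Uninfected HepG2-A16-CD81EGFP cells, 3 × 10^3 per well, 1536-well, plated on prespotted compound at 10 μM final, parasite-free screening media added to match infected plates; puromycin 10 μM positive, DMSO 0.5% negative; run in parallel with 48 h PbLuc assay at 37 °C, 5% CO2; viability by CellTiter-Glo luminescence, normalized to controls.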
On to `COCc1nc(N(C)C)ncc1C(=O)OC`, for which the cytotoxicity at 10 µM amounted to 13.2%.

For `O=c1[nH]c(NCCO)nc2c1C1(CCCCC1)Cc1ccccc1-2`, the cytotoxicity at 10 µM amounted to 7.11%.

`Cc1oncc1C(=O)NCC1(O)CCc2ccccc2C1` (stereo not drawn): the cytotoxicity at 10 µM is -6.29%. On to `CCS(=O)(=O)NCC1OCCc2cn(CC3CCOCC3)nc21` (stereo not drawn), for which the cytotoxicity at 10 µM was determined as 2.77%. As to `Cc1ccc(NC(=O)Cn2cc(I)cn2)cc1C`, the cytotoxicity at 10 µM amounted to 5.03%. For `COc1ccc(C2SCC(=O)Nc3ccsc32)cc1` (stereo not drawn) the value was 10.5%; for `CCOC1(C)C(=O)c2ccccc2N1Nc1ccccc1C(=O)CC` (stereo not drawn), 12.9%. On to `CCN1CCN(S(=O)(=O)c2cc(C)c(C)cc2Br)CC1`, for which the cytotoxicity at 10 µM is -9.74%.

`CNc1ncc(CN2CCC(CCc3ccccc3)CC2)cn1`: the cytotoxicity at 10 µM turned out to be 5.19%. Turning to `Nc1cc(N2CCOCC(Cc3ccc4[nH]ccc4c3)C2)ncn1` (stereo not drawn), the cytotoxicity at 10 µM was -5.69%. Turning to `Cn1cncc1CN1CCCC1c1cncc(Oc2ccc(F)cc2)n1` (stereo not drawn), the cytotoxicity at 10 µM is -17.3%. On to `Cc1noc(C)c1-c1ccnc(C2CCNCC2)c1`, for which the cytotoxicity at 10 µM was -8.41%. For the molecule `CCc1c(C)nc2cc(C3CCN(Cc4ccc(F)cc4)C3)nn2c1O` (stereo not drawn), the cytotoxicity at 10 µM was -18.6%.

In the case of `Cc1cc(C)nc(N2CCC(c3cncc(-n4ccnc4)n3)CC2)n1`, the cytotoxicity at 10 µM was -8.66%. For the molecule `Cc1cc(C(=O)NCCc2nc3c(s2)CCCC3)n(C)n1`, the cytotoxicity at 10 µM was found to be 20.5%.

`CN(C)C1(C(=O)NC2CCC(Oc3ccccc3C#N)CC2)CCC1` (stereo not drawn): the cytotoxicity at 10 µM turned out to be 9.92%. With `COC(=O)CCN(C)C(=O)c1ccc(-c2cscn2)cc1`, the cytotoxicity at 10 µM was -7.29%. As to `COc1ccc(CN(C(=O)C2CCCOC2)c2ccncc2)cc1` (stereo not drawn), the cytotoxicity at 10 µM amounted to 6.35%. With `CC(C)c1cc(C(=O)N2CCc3ccccc3C2C(=O)O)n(C)n1` (stereo not drawn), the cytotoxicity at 10 µM amounted to 7.28%.

Regarding `CCN(C)S(=O)(=O)N(Cc1cscn1)c1ccccc1`, the cytotoxicity at 10 µM was -3.81%. Consider `CCC1CCCN(Cc2nc3ccccc3c(=O)[nH]2)C1` (stereo not drawn), for which the cytotoxicity at 10 µM is -46%.

Turning to `CC(=O)c1cccc(NC(=O)NCCc2nnc[nH]2)c1`, the cytotoxicity at 10 µM is -39.1%. In the case of `COc1ccccc1CN(Cc1cccs1)S(=O)(=O)N(C)C(C)C`, the cytotoxicity at 10 µM was -46.7%. `Cc1ccc(CN(CC(=O)NC2CCOCC2)c2ccc(F)cc2)o1`: the cytotoxicity at 10 µM came out at 1.55%. Regarding `COc1cccc(CNCc2c(C)nc3sc(C)cn23)c1OC`, the cytotoxicity at 10 µM is 32.8%. As to `O=C(NCCCC(=O)N1Cc2ccccc2C1)NCc1cccnc1`, the cytotoxicity at 10 µM is 11.9%. For `CC(NCCNS(=O)(=O)c1cccc(Cl)c1)C1CCOCC1` (stereo not drawn), the cytotoxicity at 10 µM was -1.6%. In the case of `O=C(Nc1ccccn1)NC1CCN(c2ccccc2OC(F)F)C1` (stereo not drawn), the cytotoxicity at 10 µM was 11.7%.

Turning to `CN1CCOC(CNCCOc2cccc(C#N)c2)C1` (stereo not drawn), the cytotoxicity at 10 µM was 7.56%.

Take `CCc1ccc(C2CCCCCN2C(=O)CNC(=O)NC2CC2)o1` (stereo not drawn): the cytotoxicity at 10 µM is 0.0456%. `CN(c1ccc(CNC(=O)c2ccc(O)nc2)cc1)C1CCCCC1`: the cytotoxicity at 10 µM is -0.77%. Turning to `CN(Cc1cccc(C#N)c1)c1ncc(C(N)=O)cc1Cl`, the cytotoxicity at 10 µM was determined as 1.33%. Take `O=C(NC1CCCCC1)C1CCCN(C(=O)Nc2ccccn2)C1` (stereo not drawn): the cytotoxicity at 10 µM was found to be 3.57%. As for `Cc1nn(C)c(N(C)C)c1CNCc1cccc(Cl)c1`, the cytotoxicity at 10 µM is -8.27%. For `N#CCCN(C(=O)CN1CCCC1c1ccccc1Cl)c1ccccc1` (stereo not drawn) the value was 8.22%. As for `COCc1nc2cc(NCc3cc[nH]n3)ccc2o1`, the cytotoxicity at 10 µM stood at 6.7%. Consider `Cc1cnn(CCNCc2ccc(OCc3noc(C)n3)cc2)c1`, for which the cytotoxicity at 10 µM stood at 1.33%. For `Cc1nn(C)c(C)c1OCC(=O)NCC(O)Cc1ccccc1` (stereo not drawn) the value was -3.81%; for `CCN(CC)C(=O)N1CCN(C(=O)C2CCCc3[nH]ncc32)CC1` (stereo not drawn), -2.3%. The value for `COCC(C)(C#N)NC(=O)COc1ccccc1` (stereo not drawn) was 7.51%. As for `CCC(NC(=O)NCc1cccc(N(C)C)n1)c1nccs1` (stereo not drawn), the cytotoxicity at 10 µM came out at 23.3%. Regarding `CN(CCCc1ccc(C(F)(F)F)cc1)Cc1nccn1C`, the cytotoxicity at 10 µM came to 9.05%. Regarding `O=C(c1cncc(Br)c1)N1CCCc2ccc(F)cc21`, the cytotoxicity at 10 µM is -1.01%. As to `CCOc1cc(CNC(C)c2sccc2C)ccn1` (stereo not drawn), the cytotoxicity at 10 µM was -8.14%. Regarding `CC(NC(=O)NCCc1cnn(C)c1)c1ccc(Cl)s1` (stereo not drawn), the cytotoxicity at 10 µM was -2.47%. `O=C(CN1CCC(Nc2ncccn2)CC1)Nc1ccccc1`: the cytotoxicity at 10 µM is -17.5%. For `Cc1ccccc1C(=O)NC1CCN(Cc2ncc(C(C)(C)C)o2)CC1`, the cytotoxicity at 10 µM is -17.5%. Turning to `Cc1ccc(-n2ncc(C(=O)NC3CCCCC3)c2N)cc1`, the cytotoxicity at 10 µM is -50.6%. Turning to `Cc1cc(NC(=O)c2nc(N3CCCC3)ncc2Cl)nc(C(C)C)n1`, the cytotoxicity at 10 µM amounted to 69.3%. For `CSc1ccc(C(CN)N2CCc3sccc3C2)cc1` (stereo not drawn) the value was -5.93%.

Regarding `FC(F)(F)CCc1ccnc(N2CCN(CCc3ccncc3)CC2)n1`, the cytotoxicity at 10 µM is -5.86%.

In the case of `Cc1cc(F)c(C(C(=O)O)N2CCN(Cc3ccccn3)CC2)cc1Cl` (stereo not drawn), the cytotoxicity at 10 µM came to 4.2%.

Take `CN1CCC(N(C)CCC(=O)N2CCC(Oc3ccc(Cl)cc3)CC2)C1` (stereo not drawn): the cytotoxicity at 10 µM was determined as 7.04%. As for `Cc1cnc(C)c(N2C[C@H]3OC(=O)N(C4CCCC4)[C@H]3C2)n1`, the cytotoxicity at 10 µM is 12.5%. In the case of `Cc1cc(NC2CCCN(Cc3ccc(F)cc3)C2)n2nc(C)cc2n1` (stereo not drawn), the cytotoxicity at 10 µM turned out to be 0.0152%.

For the molecule `c1ccc(-c2nc3c(c(NCCn4cccc4)n2)CCNCC3)nc1`, the cytotoxicity at 10 µM was -51.9%. In the case of `COc1ccc(C(=O)N2CCC3(CC2)c2ccccc2[C@@H](N)[C@@H]3O)cc1`, the cytotoxicity at 10 µM is -3.34%. With `CN(Cc1csc(-c2ccccc2)n1)C(=O)CCn1ccccc1=O`, the cytotoxicity at 10 µM was -2.84%.

With `CC(=O)N[C@@H]1Cc2ccccc2[C@H]1Nc1ccncn1`, the cytotoxicity at 10 µM was -43.6%. Regarding `CCn1nc(CNC(=O)C2CCCN(CC(N)=O)C2)c2ccccc21` (stereo not drawn), the cytotoxicity at 10 µM was -9.65%. As to `CSC(C)CCN1CCC(n2cc(C3CCCCC3)nn2)CC1` (stereo not drawn), the cytotoxicity at 10 µM was -1.39%. For `CN1CCC(N(C)CCC(=O)N2CCC(Cc3ccc(F)cc3)CC2)C1` (stereo not drawn), the cytotoxicity at 10 µM was -1.9%. With `Cc1nc2c(c(NCc3ccccc3)n1)CCN(C(=O)NC(C)C)CC2`, the cytotoxicity at 10 µM worked out at 28.7%. As for `Cc1ncsc1CCN(C)C(=O)CN1C(=O)OC[C@@H]1c1ccccc1`, the cytotoxicity at 10 µM was -51.2%.

For `CCCc1cc(C(=O)N(C)Cc2ccc(OC)c3ncccc23)n(C)n1`, the cytotoxicity at 10 µM is 37.2%. Consider `O[C@H]1Cc2ccccc2[C@H]1n1ccnc1-c1cc2n(n1)CCNC2`, for which the cytotoxicity at 10 µM amounted to 1.58%.

As for `CN(C)c1nc2c(c(N3CCc4ccccc4C3)n1)CCNC2`, the cytotoxicity at 10 µM amounted to 10.9%. The value for `CN(CCSc1ccccc1)C(=O)c1cn2c(n1)CNCC2` was -47.4%. For `N#Cc1cccc(C(=O)N2CCCC(O)(CO)CC2)c1` (stereo not drawn) the value was 1.29%; for `NC(=O)c1cc2c(nc1Oc1ccc(CN3CCCC3)cc1F)CCC2`, -3.62%. Turning to `OCCOc1ccccc1CN1CCCC(O)(CO)C1` (stereo not drawn), the cytotoxicity at 10 µM was -38.7%.

In the case of `Cc1cc(C)cc(CN2CCN(Cc3cccc(CCN)c3)CC2=O)c1`, the cytotoxicity at 10 µM was -18.3%. With `Cc1ccsc1CN(CCN(C)C)C(=O)C1=NNC(=O)CC1`, the cytotoxicity at 10 µM was -13.4%. Regarding `CCc1nn(C)c(Cl)c1CN1CCN(c2ccc(Cl)nn2)CC1`, the cytotoxicity at 10 µM stood at 8.01%.

With `CC(C)Cc1cc(C(=O)N2CCC[C@H]2C(=O)N2CCOCC2)on1`, the cytotoxicity at 10 µM is 6.07%. For `COc1ncc(-c2cc(NC3CCCC3)nc3[nH]ccc23)c(OC)n1` the value was 16.3%; for `CCCc1cc(CNC2CCN(c3nc4ccccc4s3)CC2)on1`, -4.34%. For `COCc1nc2ncc3c(=O)n(-c4ccccc4OC)ccc3n2n1` the value was -8.17%; for `Nc1nc2c(c(N3CCSCC3)n1)CCN(Cc1ccccn1)CC2`, -53%.

In the case of `COc1ccc(N(c2ccccc2)c2ccc(C(=O)O)s2)cc1`, the cytotoxicity at 10 µM was -1.5%. Regarding `COCCN1CCN(CCCS(=O)(=O)N(C)C)CC1C` (stereo not drawn), the cytotoxicity at 10 µM was 3.54%.

As for `CC(=O)c1ccc(S(=O)(=O)NCc2cccnc2N(C)C)cc1`, the cytotoxicity at 10 µM was 12.6%. The value for `CC(C)C(=O)NC1CCCN(C(=O)c2ccc(O)c(Cl)c2)C1` (stereo not drawn) was -6.04%; that for `CCc1nc(C(=O)N2CCCC2)nn1-c1ccccc1Cl` was -3.17%; that for `CCOc1ccc(S(=O)(=O)NCc2cccnc2N(C)C)cc1` was 34.7%.

On to `CCc1nc(CN(C)C2CCN(Cc3cnc(C)cn3)C2)no1` (stereo not drawn), for which the cytotoxicity at 10 µM was 4.23%. In the case of `CCc1ccc(CN2CCCCC2c2n[nH]cc2-c2cc(C)no2)cc1` (stereo not drawn), the cytotoxicity at 10 µM turned out to be 35%. For the molecule `O=S(=O)(c1cccs1)N1Cc2nc(CN3CCCC3)oc2C1`, the cytotoxicity at 10 µM was -118%.

Consider `COc1cccc(-c2noc(C3CCN(CC4CCCCC4)C3)n2)c1` (stereo not drawn), for which the cytotoxicity at 10 µM was -3.44%. Regarding `CNC(=O)COC1COC2(CCN(Cc3cccnc3)CC2)C1` (stereo not drawn), the cytotoxicity at 10 µM was 6.53%. Regarding `Cc1ccc2c(c1)C1(CCNCC1)CC2NC1CC1` (stereo not drawn), the cytotoxicity at 10 µM is -117%. As for `O=C(Cc1ccccn1)N1CCN2C[C@H](Oc3cncnc3)C[C@H]2C1`, the cytotoxicity at 10 µM is -73%. The value for `Cc1cc(CN2CCc3c(CNc4ncccn4)cncc3C2)oc1C` was -82.6%; that for `Cc1noc(C)c1CN1CCc2ncnc(-c3ccc(F)cc3)c2CC1` was -100%. As to `Cn1cc(CN2C[C@H]3CCC[C@@]3(COc3ccccn3)C2)cn1`, the cytotoxicity at 10 µM is -107%. Consider `O=C(N1CCCC1)N1CCOCC2(CCN(Cc3cccs3)C2)C1` (stereo not drawn), for which the cytotoxicity at 10 µM was -3.85%.

With `COc1cc2c(cc1CNCc1ccnc(-n3cccn3)c1)OC(C)C2` (stereo not drawn), the cytotoxicity at 10 µM is 11.2%. `COc1cc(CNC(C)c2ccc(F)c(F)c2)cc2c1OCCO2` (stereo not drawn): the cytotoxicity at 10 µM was -1.58%.
